The experiment addresses Signal transducer and activator of transcription 3 (Homo sapiens, UniProt P40763). Description: Inhibition of Stat3 dimer DNA binding activity in human U373MG cells nuclear extract after 1.5 hrs by EMSA using radiolabeled probe hSIE. Put shortly:
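Sub-confluent U251MG or U373MG cells treated with compound (5 μM for 0–24 h, or 0–5 μM for 1.5 h). Stat3:DNA bands scanned, quantified and plotted against concentration to derive IC50. Controls were 0.025% DMSO.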
In general terms: Mobility shift assays separate free from complexed probe on a gel.

One may read the IC50 as the concentration that inhibits the measured activity by half. A low value points to inhibition by little substance.

Signal transducer and activator of transcription 3, sequence (P40763 whole entry): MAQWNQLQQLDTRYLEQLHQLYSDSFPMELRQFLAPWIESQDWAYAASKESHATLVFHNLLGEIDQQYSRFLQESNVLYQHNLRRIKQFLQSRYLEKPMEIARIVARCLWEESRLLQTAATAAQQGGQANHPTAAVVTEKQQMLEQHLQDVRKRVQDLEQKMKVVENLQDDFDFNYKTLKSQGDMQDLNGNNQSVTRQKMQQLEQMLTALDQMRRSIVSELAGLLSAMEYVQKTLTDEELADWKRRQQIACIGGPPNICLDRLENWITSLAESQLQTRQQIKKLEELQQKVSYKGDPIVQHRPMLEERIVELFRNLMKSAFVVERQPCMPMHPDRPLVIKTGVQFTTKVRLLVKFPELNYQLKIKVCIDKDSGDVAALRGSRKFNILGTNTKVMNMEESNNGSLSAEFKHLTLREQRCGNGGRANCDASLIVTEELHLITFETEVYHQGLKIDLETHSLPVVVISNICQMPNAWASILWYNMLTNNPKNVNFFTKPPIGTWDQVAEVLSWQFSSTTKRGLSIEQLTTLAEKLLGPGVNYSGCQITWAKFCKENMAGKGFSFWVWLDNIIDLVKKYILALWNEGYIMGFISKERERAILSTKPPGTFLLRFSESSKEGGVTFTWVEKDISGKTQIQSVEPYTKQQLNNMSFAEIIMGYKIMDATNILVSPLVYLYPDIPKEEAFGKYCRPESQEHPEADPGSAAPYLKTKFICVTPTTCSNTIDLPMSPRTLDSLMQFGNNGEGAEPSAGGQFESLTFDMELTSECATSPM

`C/C=C(\C)C(=O)OCC1=C2/C(=C\[C@@]3(C)CC[C@](O)(O3)[C@H](C)C[C@@H]2O)OC1=O` displayed an IC50 of 2.4 µM.

Molecule `C/C=C(\C)C(=O)O[C@H]1C[C@@H](C)[C@]2(OC)CC[C@](C)(/C=C3/OC(=O)C(COC(C)=O)=C31)O2` [Vernolide-B] yielded an IC50 of 4.1 µM. This IC50 is about 1.7-fold higher than that of the molecule before.

Values taken from BindingDB's records for doi:10.1021/acs.jmedchem.5b00686 (University of Hawaii At Hilo, 2015).
